Data from ChEMBL document CHEMBL4190286, “Modulating the Serotonin Receptor Spectrum of Pulicatin Natural Products” (J Nat Prod, 2017).
pEC50, pIC50, pKi: −log10 of the molar value. Calls of active or inactive are those of the source. The calls are words filed in the database; no cut-off is given here.

Assays:
[1] = target: 5-hydroxytryptamine receptor 6 (Homo sapiens, UniProt P50406); assay: Displacement of [3H]-LSD from human 5-HT6 receptor expressed in HEK cells after 90 mins by microbeta scintillation counting analysis; type: cell-based
Sequence of 5-hydroxytryptamine receptor 6 (P50406 whole entry): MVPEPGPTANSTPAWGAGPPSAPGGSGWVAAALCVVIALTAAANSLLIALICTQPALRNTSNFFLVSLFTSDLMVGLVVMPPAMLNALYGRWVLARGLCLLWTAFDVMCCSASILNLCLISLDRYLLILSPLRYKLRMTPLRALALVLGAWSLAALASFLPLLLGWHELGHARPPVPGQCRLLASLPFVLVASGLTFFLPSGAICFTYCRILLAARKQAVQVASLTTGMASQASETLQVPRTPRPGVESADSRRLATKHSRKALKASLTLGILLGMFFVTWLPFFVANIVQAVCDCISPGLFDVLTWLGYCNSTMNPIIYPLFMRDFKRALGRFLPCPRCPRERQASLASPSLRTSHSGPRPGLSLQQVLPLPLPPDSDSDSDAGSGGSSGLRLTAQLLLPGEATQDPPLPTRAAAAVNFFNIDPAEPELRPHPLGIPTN

[2] = target: 5-hydroxytryptamine receptor 5A (Homo sapiens, UniProt P47898); assay: Displacement of [3H]-LSD from human 5-HT5A receptor expressed in Flp-In CHO cells after 90 mins by microbeta scintillation counting analysis; type: cell-based
Sequence of 5-hydroxytryptamine receptor 5A (P47898 whole entry): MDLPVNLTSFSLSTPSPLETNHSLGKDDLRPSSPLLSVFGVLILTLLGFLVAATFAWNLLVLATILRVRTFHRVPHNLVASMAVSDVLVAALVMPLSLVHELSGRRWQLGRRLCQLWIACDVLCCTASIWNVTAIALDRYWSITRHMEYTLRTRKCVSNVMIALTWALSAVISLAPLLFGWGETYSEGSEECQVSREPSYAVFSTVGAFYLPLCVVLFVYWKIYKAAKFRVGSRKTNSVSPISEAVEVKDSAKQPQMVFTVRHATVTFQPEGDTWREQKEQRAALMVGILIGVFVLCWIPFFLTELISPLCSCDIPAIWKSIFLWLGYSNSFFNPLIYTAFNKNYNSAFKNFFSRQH

[3] = target: T1, 5-hydroxytryptamine receptor 7 (Homo sapiens, UniProt P34969); assay: Displacement of [3H]-LSD from human 5-HT7A receptor expressed in HEK cells after 90 mins by microbeta scintillation counting analysis; type: cell-based
T1 sequence (P34969 whole entry): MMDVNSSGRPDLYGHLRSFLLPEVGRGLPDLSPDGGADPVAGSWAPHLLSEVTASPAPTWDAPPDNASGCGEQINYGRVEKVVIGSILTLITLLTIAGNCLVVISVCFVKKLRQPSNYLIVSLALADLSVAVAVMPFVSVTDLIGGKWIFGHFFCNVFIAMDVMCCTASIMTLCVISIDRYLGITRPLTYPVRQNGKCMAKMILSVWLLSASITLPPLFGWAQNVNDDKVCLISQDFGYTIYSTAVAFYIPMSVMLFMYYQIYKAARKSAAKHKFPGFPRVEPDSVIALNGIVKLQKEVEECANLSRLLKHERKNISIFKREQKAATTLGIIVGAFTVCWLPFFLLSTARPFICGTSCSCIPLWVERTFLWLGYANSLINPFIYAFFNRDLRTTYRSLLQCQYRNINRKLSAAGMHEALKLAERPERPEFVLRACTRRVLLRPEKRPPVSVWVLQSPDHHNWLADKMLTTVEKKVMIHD

[4] = target: 5-hydroxytryptamine receptor 1E (Homo sapiens, UniProt P28566); assay: Displacement of [3H]5-HT from human 5-HT1E receptor expressed in HEK cells after 90 mins by microbeta scintillation counting analysis; type: cell-based
Sequence of 5-hydroxytryptamine receptor 1E (P28566 whole entry): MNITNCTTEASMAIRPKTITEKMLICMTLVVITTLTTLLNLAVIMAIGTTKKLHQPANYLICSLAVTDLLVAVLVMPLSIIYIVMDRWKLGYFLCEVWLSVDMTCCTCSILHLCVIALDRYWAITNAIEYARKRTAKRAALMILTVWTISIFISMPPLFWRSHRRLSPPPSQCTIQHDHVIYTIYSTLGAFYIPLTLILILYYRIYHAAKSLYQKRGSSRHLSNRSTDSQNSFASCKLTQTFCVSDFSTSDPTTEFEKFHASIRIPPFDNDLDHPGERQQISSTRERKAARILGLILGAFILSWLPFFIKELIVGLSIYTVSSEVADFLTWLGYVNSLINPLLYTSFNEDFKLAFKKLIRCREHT

[5] = target: T2, 5-hydroxytryptamine receptor 2C (Homo sapiens, UniProt P28335); assay: Displacement of [3H]-Mesulergine from human 5-HT2C receptor expressed in HEKT cells after 90 mins by microbeta scintillation counting analysis; type: cell-based
T2 sequence (P28335 whole entry): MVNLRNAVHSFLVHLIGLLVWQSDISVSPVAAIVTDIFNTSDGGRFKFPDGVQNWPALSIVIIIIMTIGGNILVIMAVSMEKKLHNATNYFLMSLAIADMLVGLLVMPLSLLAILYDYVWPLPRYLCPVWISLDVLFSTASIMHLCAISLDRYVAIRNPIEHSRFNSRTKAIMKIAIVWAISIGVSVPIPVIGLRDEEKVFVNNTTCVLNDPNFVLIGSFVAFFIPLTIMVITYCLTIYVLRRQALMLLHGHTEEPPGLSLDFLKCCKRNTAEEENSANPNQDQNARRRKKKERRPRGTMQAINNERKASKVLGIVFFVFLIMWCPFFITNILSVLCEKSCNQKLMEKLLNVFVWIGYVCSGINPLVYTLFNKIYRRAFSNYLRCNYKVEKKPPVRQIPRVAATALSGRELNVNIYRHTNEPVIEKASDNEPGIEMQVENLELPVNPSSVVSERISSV

[6] = target: T3, 5-hydroxytryptamine receptor 2A (Homo sapiens, UniProt P28223); assay: Displacement of [3H]Ketanserin from 5-HT2A (unknown origin) receptor after 90 mins by microbeta scintillation counting analysis
T3 sequence (P28223 whole entry): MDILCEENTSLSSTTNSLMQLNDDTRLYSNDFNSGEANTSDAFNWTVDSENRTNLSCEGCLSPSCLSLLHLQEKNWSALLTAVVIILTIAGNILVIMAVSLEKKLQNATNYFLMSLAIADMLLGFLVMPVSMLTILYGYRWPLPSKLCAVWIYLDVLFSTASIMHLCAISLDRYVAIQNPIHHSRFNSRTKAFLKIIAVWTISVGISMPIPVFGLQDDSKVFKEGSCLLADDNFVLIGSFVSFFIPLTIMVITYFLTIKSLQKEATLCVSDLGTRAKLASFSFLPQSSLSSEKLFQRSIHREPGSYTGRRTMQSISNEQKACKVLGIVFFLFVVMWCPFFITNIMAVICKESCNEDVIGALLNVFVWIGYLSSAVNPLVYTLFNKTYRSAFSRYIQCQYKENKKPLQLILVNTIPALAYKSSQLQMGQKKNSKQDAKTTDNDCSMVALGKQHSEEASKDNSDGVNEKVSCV

[7] = target: T4, 5-hydroxytryptamine receptor 2B (Homo sapiens, UniProt P41595); assay: Displacement of [3H]-LSD from human 5-HT2B receptor expressed in HEK cells after 90 mins by microbeta scintillation counting analysis; type: cell-based
T4 sequence (P41595 whole entry): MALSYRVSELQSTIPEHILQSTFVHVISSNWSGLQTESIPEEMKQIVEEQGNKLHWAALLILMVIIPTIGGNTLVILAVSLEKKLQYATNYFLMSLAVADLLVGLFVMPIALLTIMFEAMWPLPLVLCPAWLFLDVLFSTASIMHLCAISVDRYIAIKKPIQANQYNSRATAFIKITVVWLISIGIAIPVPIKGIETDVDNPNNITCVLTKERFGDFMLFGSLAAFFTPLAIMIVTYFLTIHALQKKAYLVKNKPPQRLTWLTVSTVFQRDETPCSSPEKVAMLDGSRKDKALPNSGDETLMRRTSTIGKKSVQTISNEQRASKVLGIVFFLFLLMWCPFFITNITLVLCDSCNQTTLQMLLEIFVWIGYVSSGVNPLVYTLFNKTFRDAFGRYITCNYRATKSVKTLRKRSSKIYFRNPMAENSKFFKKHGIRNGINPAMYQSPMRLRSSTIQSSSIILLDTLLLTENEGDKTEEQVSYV

[8] = target: T5, 5-hydroxytryptamine receptor 3A (Homo sapiens, UniProt P46098); assay: Displacement of [3H]-GR65630 from human 5-HT3 receptor expressed in HEKT cells after 90 mins by microbeta scintillation counting analysis; type: cell-based
T5 sequence (P46098 whole entry): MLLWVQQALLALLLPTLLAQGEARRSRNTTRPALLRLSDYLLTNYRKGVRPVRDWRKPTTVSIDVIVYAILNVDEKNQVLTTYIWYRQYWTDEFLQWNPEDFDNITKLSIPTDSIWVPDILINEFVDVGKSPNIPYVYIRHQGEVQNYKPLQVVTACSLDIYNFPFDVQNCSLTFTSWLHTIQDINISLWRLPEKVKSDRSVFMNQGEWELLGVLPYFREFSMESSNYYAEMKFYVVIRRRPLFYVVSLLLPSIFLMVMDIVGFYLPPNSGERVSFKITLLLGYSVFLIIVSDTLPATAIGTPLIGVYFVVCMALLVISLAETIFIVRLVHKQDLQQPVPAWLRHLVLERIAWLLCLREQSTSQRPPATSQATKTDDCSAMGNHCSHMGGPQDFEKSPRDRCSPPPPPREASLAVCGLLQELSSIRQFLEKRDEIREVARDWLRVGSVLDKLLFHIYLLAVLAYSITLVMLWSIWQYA

[9] = target: 5-hydroxytryptamine receptor 4 (Homo sapiens, UniProt Q13639); assay: Antagonist activity at 5-HT4 receptor (unknown origin) by Tango assay; type: functional
Sequence of 5-hydroxytryptamine receptor 4 (Q13639 whole entry): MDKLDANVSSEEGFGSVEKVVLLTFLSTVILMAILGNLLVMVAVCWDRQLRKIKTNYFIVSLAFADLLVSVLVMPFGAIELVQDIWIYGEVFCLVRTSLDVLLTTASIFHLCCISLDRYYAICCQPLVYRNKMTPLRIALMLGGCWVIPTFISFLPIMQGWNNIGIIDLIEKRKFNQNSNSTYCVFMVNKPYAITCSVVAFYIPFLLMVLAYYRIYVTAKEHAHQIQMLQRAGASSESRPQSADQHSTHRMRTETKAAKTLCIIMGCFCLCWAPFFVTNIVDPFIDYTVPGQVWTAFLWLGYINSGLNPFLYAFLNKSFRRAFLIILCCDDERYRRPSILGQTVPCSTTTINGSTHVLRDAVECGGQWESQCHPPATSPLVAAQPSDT

[10] = target: T6, 5-hydroxytryptamine receptor 1A (Homo sapiens, UniProt P08908); assay: Antagonist activity at 5-HT1A receptor (unknown origin) by Tango assay; type: functional
T6 sequence (P08908 whole entry): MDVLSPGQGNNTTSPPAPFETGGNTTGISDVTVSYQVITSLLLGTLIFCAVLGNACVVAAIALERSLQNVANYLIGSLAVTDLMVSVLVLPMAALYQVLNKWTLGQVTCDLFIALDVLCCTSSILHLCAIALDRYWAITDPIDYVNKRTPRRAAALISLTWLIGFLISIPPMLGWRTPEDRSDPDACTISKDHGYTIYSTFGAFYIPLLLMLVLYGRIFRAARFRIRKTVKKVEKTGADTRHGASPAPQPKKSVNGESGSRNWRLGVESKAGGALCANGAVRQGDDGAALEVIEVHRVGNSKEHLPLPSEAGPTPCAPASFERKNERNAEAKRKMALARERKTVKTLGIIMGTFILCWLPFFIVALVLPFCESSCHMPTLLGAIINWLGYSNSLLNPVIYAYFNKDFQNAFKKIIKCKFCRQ

[11] = target: T7, 5-hydroxytryptamine receptor 1B (Homo sapiens, UniProt P28222); assay: Agonist activity at 5-HT1B receptor (unknown origin) at 2 uM by Tango assay; type: functional
T7 sequence (P28222 whole entry): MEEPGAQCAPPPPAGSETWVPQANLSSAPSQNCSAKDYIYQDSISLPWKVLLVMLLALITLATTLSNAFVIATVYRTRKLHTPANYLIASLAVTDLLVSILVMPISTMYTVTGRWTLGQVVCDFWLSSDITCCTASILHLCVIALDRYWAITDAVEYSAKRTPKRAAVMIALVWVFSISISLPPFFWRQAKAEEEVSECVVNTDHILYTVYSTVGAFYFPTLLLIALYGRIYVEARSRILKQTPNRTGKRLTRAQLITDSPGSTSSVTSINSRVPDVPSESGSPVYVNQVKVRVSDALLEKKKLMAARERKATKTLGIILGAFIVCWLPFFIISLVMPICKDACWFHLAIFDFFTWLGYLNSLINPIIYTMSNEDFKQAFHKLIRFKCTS

[12] = target: T7, 5-hydroxytryptamine receptor 1B; assay: Antagonist activity at 5-HT1B receptor (unknown origin) by Tango assay; type: functional
[13] = target: T4, 5-hydroxytryptamine receptor 2B; assay: Antagonist activity at 5-HT2B receptor (unknown origin) by calcium release assay; type: functional
[14] = target: T8, 5-hydroxytryptamine receptor 1D (Homo sapiens, UniProt P28221); assay: Antagonist activity at 5-HT1D receptor (unknown origin) by Tango assay; type: functional
T8 sequence (P28221 whole entry): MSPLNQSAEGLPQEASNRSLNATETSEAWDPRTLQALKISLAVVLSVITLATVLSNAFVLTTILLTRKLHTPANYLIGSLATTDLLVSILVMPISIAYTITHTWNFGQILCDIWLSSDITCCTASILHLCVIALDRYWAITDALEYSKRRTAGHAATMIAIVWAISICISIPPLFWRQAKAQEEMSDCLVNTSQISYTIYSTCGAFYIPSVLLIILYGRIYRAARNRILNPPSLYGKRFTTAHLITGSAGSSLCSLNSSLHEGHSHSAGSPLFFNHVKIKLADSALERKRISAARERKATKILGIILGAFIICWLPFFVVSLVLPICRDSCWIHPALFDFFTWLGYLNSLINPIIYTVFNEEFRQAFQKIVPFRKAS

[15] = target: T7, 5-hydroxytryptamine receptor 1B; assay: Displacement of [3H]5-CT from human 5-HT1B receptor expressed in HEK cells after 90 mins by microbeta scintillation counting analysis; type: cell-based
[16] = target: T7, 5-hydroxytryptamine receptor 1B; assay: Partial agonist activity at 5-HT1B receptor (unknown origin) by Tango assay; type: functional
[17] = target: T8, 5-hydroxytryptamine receptor 1D; assay: Displacement of [3H]5-CT from human 5-HT1D receptor expressed in HEKT cells after 90 mins by microbeta scintillation counting analysis; type: cell-based
[18] = target: T2, 5-hydroxytryptamine receptor 2C; assay: Antagonist activity at 5-HT2C receptor (unknown origin) by calcium release assay; type: functional
Mus musculus [19] = assay: Anticonvulsant activity in mouse assessed as protection against 44 mA current-induced seizure at 100 mg/kg, ip pre-treated 2 to 4 hrs before current challenge by 6 Hz psychomotor seizure test; type: functional, organism-based
Outline: (§1)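 Mice received compound intraperitoneally at 10, 30 and 100 mg/kg. At 0.25, 0.5, 1, 2 and 4 h after dosing, four mice per time point were challenged with 32 or 44 mA for 3 s through corneal electrodes to elicit a partial psychomotor seizure. Data are the number of mice protected over the number tested at each time.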

Mus musculus [20] = assay: Antinociceptive activity in mouse assessed as tail withdrawal latency at 100 mg/kg, ip by tail flick assay; type: functional, organism-based
Mus musculus [21] = assay: Neurotoxicity in mouse assessed as motor impairment at 100 mg/kg, ip after 0.25 to 4 hrs by rotarod test; type: toxicity, organism-based; details: in vivo
Outline: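 Rotarod, four mice per condition after ip dosing (10, 30 or 100 mg/kg). The rod turns at a fixed 6 rpm, and each mouse is observed for 1 min. Falling off three times within that minute scores as minimal motor impairment. Results are the number impaired over the number tested at 0.25–4 h.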

[22] = target: T4, 5-hydroxytryptamine receptor 2B; assay: Ratio of IC50 for antagonist activity at 5-HT2B receptor (unknown origin) by calcium release assay to Ki for displacement of [3H]-LSD from human 5-HT2B receptor expressed in baculovirus infected Sf9 cells; type: functional
Mus musculus [23] = assay: Antinociceptive activity in mouse assessed as increase in pain response latency at 100 mg/kg, ip by hot plate assay; type: functional, organism-based
Outline: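 Mice acclimatized for 10 min, then were placed on a hot plate held at 55 °C inside a clear open-top enclosure. Latency to hindpaw lick, hindpaw flick or jump was timed manually to the nearest 0.1 s.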

Mus musculus [24] = assay: Anticonvulsant activity in mouse assessed as protection against maximal electroshock-induced seizure at 100 mg/kg, ip pre-treated 0.25 to 4 hrs before electrical stimulation; type: functional, organism-based
Outline: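 Maximal electroshock seizure test in mice, four per condition. Compound was given ip at 10, 30 and 100 mg/kg, and mice were challenged at 0.25, 0.5, 1, 2 and 4 h after treatment. Data are the number protected over the number tested.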

Mus musculus [25] = assay: Anticonvulsant activity in mouse assessed as protection against 32/44 mA current-induced seizure at 10 to 100 mg/kg, ip pre-treated 0.25 to 4 hrs before current challenge by 6 Hz psychomotor seizure test; type: functional, organism-based; outline: as §1
[26] = target: T4, 5-hydroxytryptamine receptor 2B; assay: Agonist activity at 5-HT2B receptor (unknown origin) by calcium release assay; type: functional
[27] = target: T3, 5-hydroxytryptamine receptor 2A; assay: Antagonist activity at 5-HT2A receptor (unknown origin) by calcium release assay; type: functional
[28] = target: T1, 5-hydroxytryptamine receptor 7; assay: Antagonist activity at 5-HT7A receptor (unknown origin) by Tango assay

SMILES | pKi [1] | pKi [2] | pKi [3] | pKi [4] | pKi [5] | pKi [6] | pKi [7] | pKi [8] | pIC50 [9] | pIC50 [10] | inhibition [11] [%] | pIC50 [12] | pIC50 [13] | pIC50 [14] | pKi [15] | pEC50 [16] | pKi [17] | pIC50 [18] | also measured
CCCCOc1ccc(C2=N[C@@H](CO)[C@H](C)S2)cc1 (relative stereo) | < 5.00 | < 5.00 | < 5.00 | < 5.00 | 5.49 | 5.66 | 5.12 | < 5.00 | < 5.00 | < 5.00 | 100 | 5.68 | < 5.00 | < 5.00 | < 5.00 | 7.54 | 5.01 |  | 
COC(=O)[C@H](Cc1cnc[nH]1)NC(=O)[C@H]1N=C(c2ccccc2O)S[C@@H]1C |  |  |  | 5.85 | 6.09 | 6.51 | 6.00 |  |  | < 5.00 |  |  | 5.00 |  |  |  | 5.48 | < 5.00 | 
C[C@@H]1SC(c2ccccc2O)=N[C@H]1CO |  |  |  |  | 5.80 |  | 6.89 |  |  |  |  |  | 4.74 |  |  |  |  |  | Activity (Mus musculus [19]): inactive; Activity (Mus musculus [20]): inactive; Activity (Mus musculus [21]): Non-Toxic; Ratio [22]: 50 to 140; Activity (Mus musculus [23]): Active; Activity (Mus musculus [24]): inactive; Activity (Mus musculus [25]): Active; Activity [26]: inactive
CCCCCCOc1ccc(C2=N[C@@H](CO)[C@H](C)S2)cc1 (relative stereo) | < 5.00 | < 5.00 | < 5.00 | < 5.00 | 5.77 | 5.41 | 5.37 | < 5.00 | < 5.00 | < 5.00 | 100 | 5.72 | < 5.00 | < 5.00 | < 5.00 | 6.74 | < 5.00 |  | 
Oc1ccccc1C1=NC(Cc2c[nH]cn2)C(c2ccccc2)S1 (racemic) | 5.66 | 5.33 | < 5.00 | 5.62 | 6.11 | 5.96 | 7.00 | 6.07 |  | < 5.00 |  |  | 5.42 | < 5.00 |  |  | 5.66 | < 5.00 | pIC50 [27]: 4.89; pIC50 [28]: < 5.00
